Assay outcomes as filed in PubChem.
Only some compounds are listed: those with a hit (about 2.6% of all), similar ones and a draw of the others.
GSIS activator – GLuc luminescence reporter in INS-1E cells, primary screen for activators of glucose-dependent secretion of insulin; AID 743287; 0.61% of 370,000 active; activation, % at 16.6 µM; INS-1E GLuc reporter insulin secretion, 2-3 h;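 active = lowest replicate activation of at least 40%, so every replicate reaches that level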;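 note: 0% = median of neutral control wells and 100% = median of IBMX positive control wells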
F508del corr – CFTR F508del correction in bronchial cells; CFBE cells, YFP halide quenching; stimulated with forskolin plus potentiator P3; % fluorescence drop versus neutral controls; activity (quench increase), % at 7.58 µM; 0.36% of 350,000 active;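 active = mean added fluorescence quench of at least 8% versus neutral control, with both replicates also reaching 8%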;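 note: cells transiently co-express mutant CFTR-F508del with the halide-sensitive YFP; corrector assay measuring rescue of mutant channel to the surface after 24 h compound exposure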
miR122 inh – miR-122 inhibition in Huh7 cells | Huh7 miR-122 Renilla luciferase sensor, 48 h; neutral wells = 0, positive control = 100 | activation (reporter increase), % at 12.5 µM | 0.3% of 340,000 active;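 active = mean replicate activation score at least 90 and every replicate individually at or above 90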;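 note: higher luciferase means less miR-122 activity so hits act as miR-122 inhibitors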
ERAP1 HTS inh – blocks human ERAP1 aminopeptidase activity; Q9NZ08; recombinant ERAP1, Leu-AMC fluorescence, 60 min; inhibition, % at 10.7 µM; 0.15% of 340,000 active;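 active = mean replicate inhibition of at least 30%, or all replicates individually reaching that 30% level; inactive = mean below 30% and not every replicate reaching it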;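 note: 0% = neutral control wells and 100% = L-leucinethiol positive control wells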
E-selectin induc – E-selectin induction on HUVECs; P16581; HUVEC E-selectin immunofluorescence imaging; normalized: neutral wells 0, TNF-alpha wells 100; activation, % at 7.58 µM; 0.37% of 260,000 active; AID 686992;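 active = mean E-selectin-positive cell signal at least 10% of the positive control, reached in at least 60% of replicates, without over 20% cell loss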
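Assay system: HUVEC, human umbilical vein endothelial cells / Amount: 3,000 HUVEC/well / Controls: TNF-alpha positive control, DMSO neutral control / Compound dosing: single concentration / Medium: EGM-2 over gelatin coat / Evaluation: percent E-selectin-positive cells / Signal: immunofluorescence imaging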
DENV2 CPE rescue – protects cells from dengue virus 2 cytopathic effect. DENV2-infected cells, cytopathic effect rescue, plate reader. CPE inhibition, % at 9.99 µM. 1.7% of 350,000 active; in the data active = CPE inhibition above about 20%, passing the limit was not always enough; tested in BHK-21 cells;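 note: 0% = median of neutral control wells and 100% = median of positive control wells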
An asterisk follows results filed as active; nt = no result given; [ ] = another dose, or the depositor's remark.

SMILES | GSIS activator | F508del corr | miR122 inh | ERAP1 HTS inh | E-selectin induc | DENV2 CPE rescue
COc1ccccc1-c1nnc(NC(=O)CSc2nncn2C)s1 | 11 | -1 | nt | 0 | 37* | -6
N#CCCN(C(=O)COC(=O)c1cc(=O)c2ccccc2o1)c1ccccc1 | -1 | 13* | -5 | 1 | 0 | 14
Cc1noc(C)c1S(=O)(=O)Nc1ccc2c(c1)C(=O)N([C@@H](C)CO)C[C@H](C)[C@H](CN(C)Cc1ccc3c(c1)OCO3)O2 | 13 | 2 | -19[16.7 µM] | 1 | 401* | 32*
CO[C@@H]1CN(C)C(=O)c2ccc(NC(C)=O)cc2OC[C@@H](C)N(C(=O)c2ccncc2)C[C@@H]1C | -1 | 2 | 6[16.7 µM] | -2 | 0 | 2
CCCN1[C@H](C(=O)N(C)C)[C@@H](CO)[C@@H]2Cn3c(ccc(/C=C/c4ccccc4)c3=O)[C@@H]21 | -7 | nt | nt | 0 | 0 | 56*
CNC[C@@H]1Oc2ccc(NS(=O)(=O)c3ccc(F)cc3)cc2C(=O)N([C@H](C)CO)C[C@@H]1C | 4 | -3 | -5[16.7 µM] | 1 | nt | 53*
O=C(NC(O)C(=O)c1ccccc1)c1ccccn1 (stereo not drawn) | -10 | 2 | nt | -3 | 50* | 1
CO[C@H]1CN(C)C(=O)c2ccc(NC(=O)C3CC3)cc2OC[C@@H](C)N(C(=O)C2CCCCC2)C[C@@H]1C | 7 | 0 | -3[16.7 µM] | -2 | 0 | -7
Cc1ccc(NC(=O)CSCC(=O)N2CCN(C(=O)c3ccco3)CC2)cc1 | nt | -2 | 0 | 0 | 0 | 6
C[C@@H]1CN([C@@H](C)CO)C(=O)c2cccc(NC(=O)Nc3ccccc3)c2O[C@@H]1CN(C)S(=O)(=O)c1cn(C)cn1 | 19 | -1 | -5[16.7 µM] | -4 | 0 | 11
Cc1ccc(NC(=O)Nc2ccc3c(c2)C(=O)N(C)[C@H]2CC[C@H](CC(=O)O)O[C@@H]2CO3)cc1 | 12 | -3 | -1[16.7 µM] | 2 | 0 | -10
O=C(N/N=C/c1ccc(OC(=O)c2ccc([N+](=O)[O-])cc2)cc1)c1cccnc1 | -3 | 1 | 4 | -2 | 0 | -3
COc1cc(/C=C(/C#N)C(=O)NCCCc2ccccc2)ccc1OCC(=O)O | 3 | 0 | 0 | 35* | nt | 3
C[C@@H]1CN([C@@H](C)CO)C(=O)c2cc(NS(=O)(=O)c3cccs3)ccc2O[C@H]1CN(C)C(=O)NC1CCCCC1 | -18 | nt | nt | nt | 1 | nt
O=C(CCn1ccc2cc(S(=O)(=O)N3CCCC3)ccc21)NCc1cccc(F)c1 | 44* | 2 | 0 | 1 | nt | -3
CCC(=O)Nc1ccc2c(c1)C(=O)N(C)C[C@@H](OC)[C@H](C)CN(CC1CCOCC1)[C@@H](C)CO2 | -5 | 1 | 6[16.7 µM] | nt | 0 | nt
C[C@H](CO)N1C[C@H](C)[C@H](CN(C)CC2CC2)Oc2cc(-c3cccc(C#N)c3)ccc2S1(=O)=O | 11 | 1 | -4[16.7 µM] | 1 | 0 | 4
C=CCN1C(=O)[C@]2(O[C@H](CCO)[C@@H]([Si](C)(C)c3ccc(OC)cc3)[C@@H]2C)c2cc(I)ccc21 | nt | -5 | nt | 1 | nt | 0
COc1ccc(NC(=O)COC(=O)CNS(=O)(=O)c2ccccc2)cc1OC | 1 | 14* | nt | -2 | nt | -3
CCCC#Cc1ccc([C@H]2[C@@H](CO)N3CCCCN(S(=O)(=O)c4ccccc4C)C[C@H]23)cc1 | 4 | 14* | -11[16.7 µM] | 1 | -1 | 6
COc1ccc(-c2csc(NC(=S)NC(=O)c3ccco3)n2)cc1Br | 16 | -1 | nt | 4 | nt | 3
O=C(Nc1ccccc1)c1ccccc1CSc1ccccc1 | 19 | 1 | nt | -6 | 0 | 44*
COc1ccc(NC(=O)N(C)C[C@H]2OCCCC[C@H](C)Oc3ccc(NC(=O)C4CCCCC4)cc3C(=O)N([C@H](C)CO)C[C@H]2C)cc1 | 1 | nt | nt | nt | 0 | nt
C[C@H](CO)N1C[C@H](C)[C@@H](CN(C)Cc2ccc3c(c2)OCO3)Oc2ccc(N(C)C)cc2C1=O | 10 | -1 | 18[16.7 µM] | -1 | -5 | 23*
CCNC(=O)Nc1ccc2c(c1)C(=O)N(C)[C@H]1CC[C@H](CC(=O)NCC3CC3)O[C@H]1CO2 | 9 | 3 | -20[16.7 µM] | nt | 0 | 0
COc1ccc2c3c(n(C)c2c1)[C@H](CO)N(C)CC31CCN(C(=O)CN2CCOCC2)CC1 | -9 | 0 | nt | nt | 0 | 53*
N#Cc1cccc(-c2ccc3c(c2)[C@@H]2[C@@H](CCN2S(=O)(=O)c2ccccc2F)[C@H](CO)N3)c1 | -1 | -1 | 0[16.7 µM] | -1 | -1 | -5
